Experimental data reported in ChEMBL document CHEMBL3352378, “Novel carbazole inhibits phospho-STAT3 through induction of protein-tyrosine phosphatase PTPN6” (J Med Chem, 2014).
Calls of active or inactive are those of the source. The calls are words filed in the database; no cut-off is given here.

Legend:
[1] = molecular target: Signal transducer and activator of transcription 3 (Homo sapiens) (UniProt P40763); experiment: Inhibition of STAT3 in human Hs578T cells assessed as reduction of cyclin D1 mRNA expression at 0.3 to 1 uM after 24 hrs by RT-PCR analysis; type: cell-based; details: Hs-578T
Procedure, shortened: (§1)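 HS578T and SUM149PT cells treated for 24 h with increasing concentrations. Transcripts measured by RT-PCR, normalized to GAPDH as loading control.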

[2] = molecular target: Signal transducer and activator of transcription 3 (Homo sapiens) (UniProt P40763); experiment: Inhibition of STAT3 in human SUM149PT cells assessed as reduction of cyclin D1 mRNA expression at 0.3 to 1 uM after 24 hrs by RT-PCR analysis; type: cell-based; procedure, shortened: as §1
[3] = molecular target: Signal transducer and activator of transcription 3 (Homo sapiens) (UniProt P40763); experiment: Inhibition of STAT3 in human Hs578T cells assessed as reduction of survivin mRNA expression at 0.3 to 1 uM after 24 hrs by RT-PCR analysis; type: cell-based; details: Hs-578T; procedure, shortened: as §1
[4] = molecular target: Signal transducer and activator of transcription 3 (Homo sapiens) (UniProt P40763); experiment: Inhibition of STAT3 in human SUM149PT cells assessed as reduction of survivin mRNA expression at 0.3 to 1 uM after 24 hrs by RT-PCR analysis; type: cell-based; procedure, shortened: as §1
Hs-578T [5] = experiment: Induction of PTPN6 mRNA expression in human Hs578T cells after 24 hrs by RT-PCR analysis; type: functional, cell-based
Procedure, shortened: (§2)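 HS578T and SUM149PT cells given increasing concentrations for 24 h. PTPN6 mRNA measured by RT-PCR, with GAPDH as loading control.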

SUM149PT [6] = experiment: Induction of PTPN6 mRNA expression in human SUM149PT cells after 24 hrs by RT-PCR analysis; type: functional, cell-based; procedure, shortened: as §2
[7] = molecular target: Tyrosine-protein phosphatase non-receptor type 6 (Homo sapiens) (UniProt P29350); experiment: Induction of PTPN6 in human Hs578T cells assessed as inhibition of STAT3 phosphorylation at 3 uM after 16 hrs by Western blotting analysis in presence of pervanadate; type: cell-based; details: Hs-578T
Procedure, shortened: (§3)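 HS578T and SUM149PT cells treated for 16 h without or with increasing pervanadate as a phosphatase inhibitor; JAK1/2 inhibitor CP690550 run in parallel. Lysates immunoblotted for phospho-STAT3 (Y705), with β-actin as loading control.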

[8] = molecular target: Tyrosine-protein phosphatase non-receptor type 6 (Homo sapiens) (UniProt P29350); experiment: Induction of PTPN6 in human SUM149PT cells assessed as inhibition of STAT3 phosphorylation at 3 uM after 16 hrs by Western blotting analysis in presence of pervanadate; type: cell-based; procedure, shortened: as §3
Hs-578T [9] = experiment: Induction of PTPN6 protein expression in human Hs578T cells transfected with control-siRNA after 24 hrs by Western blotting analysis; type: functional, cell-based
Procedure, shortened: (§4)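 HS578T cells transfected with 100 nM control or PTPN6 siRNA using Lipofectamine 2000 in serum-free medium. Medium with 20% FBS added after 4 h, and cells kept 3 days. Then treated with DMSO or compound for 24 h. PTPN6 and phospho-STAT3 immunoblotted and quantified by ImageJ densitometry.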

Hs-578T [10] = experiment: Induction of PTPN6 protein expression in human Hs578T cells transfected with PTPN6-siRNA after 24 hrs by Western blotting analysis; type: functional, cell-based; procedure, shortened: as §4
[11] = Drug uptake in human MDA-MB-231 cell cytoplasm at 10 uM after 1 hr by two-photon confocal microscopy; type: ADME, cell-based; details: mda-mb-231, 1 h
Procedure, shortened: (§5)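 MDA-MB-231 cells grown overnight on fibronectin/[…]-coated slides, then given 10 μM compound or DMSO for 1 h. Cells washed with PBS and fixed in 4% formaldehyde. Two-photon excitation at 725 nm, emission collected through a 500–550 nm filter.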

[12] = Drug uptake in human MDA-MB-231 cell nucleus at 10 uM after 1 hr by two-photon confocal microscopy; type: ADME, cell-based; details: mda-mb-231, 1 h; procedure, shortened: as §5
A549 [13] = experiment: Antitumor activity against human A549 cells xenografted in athymic Balb/c nude mouse at 10 mg/kg, ip administered every other day for 27 days measured on day 5; type: functional; details: route intraperitoneal, read-out: TGI
Procedure, shortened: (§6)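 Male and female athymic nude mice (18–22 g) implanted subcutaneously in the right auxiliary region with 3×10^6 A549 cells. Mice were randomized into groups of five 3 days after implantation, and dosing started at about 50 mm³ tumor. Working solution 1 mg/mL in 10% Cremophore/3% PEG400/87% PBS; ip every other day, vehicle control. Caliper volume L×w×w/2, mean ± SEM, n = 5.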

A549 [14] = experiment: Antitumor activity against human A549 cells xenografted in athymic Balb/c nude mouse at 10 mg/kg, ip administered every other day for 27 days measured on day 9; type: functional; details: route intraperitoneal, read-out: TGI; procedure, shortened: as §6
A549 [15] = experiment: Antitumor activity against human A549 cells xenografted in athymic Balb/c nude mouse at 10 mg/kg, ip administered every other day for 27 days measured up to day 27; type: functional; details: 648 h, route intraperitoneal, read-out: TGI; procedure, shortened: as §6
Mus musculus [16] = experiment: Toxicity in athymic Balb/c nude mouse xenografted with human SUM149 cells assessed as change in body weight at 10 to 30 mg/kg, ip administered every other day for 5 days; type: organism-based; set-up: dose 10-30 mg/kg, route intraperitoneal; details: in vivo, 120 h
Procedure, shortened: (§7)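 SUM149 cells (3×10^6) implanted subcutaneously in the right auxiliary region of male and female athymic nude mice (18–22 g). Groups of five, randomized; dosed ip every other day at 10 or 30 mg/kg from 1 mg/mL Cremophore 10%/PEG400 3%/PBS vehicle, vehicle control. Tumor volume by caliper (L×w×w/2); body weight, appetite, activity and lethargy monitored.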

Mus musculus [17] = experiment: Toxicity in athymic Balb/c nude mouse xenografted with human SUM149 cells assessed as loss of appetite at 10 to 30 mg/kg, ip administered every other day for 5 days; type: organism-based; set-up: dose 10-30 mg/kg, route intraperitoneal; details: in vivo, 120 h; procedure, shortened: as §7
Mus musculus [18] = experiment: Toxicity in athymic Balb/c nude mouse xenografted with human SUM149 cells assessed as decreased activity at 10 to 30 mg/kg, ip administered every other day for 5 days; type: organism-based; set-up: dose 10-30 mg/kg, route intraperitoneal; details: in vivo, 120 h; procedure, shortened: as §7
Mus musculus [19] = experiment: Toxicity in athymic Balb/c nude mouse xenografted with human SUM149 cells assessed as lethargy at 10 to 30 mg/kg, ip administered every other day for 5 days; type: organism-based; set-up: dose 10-30 mg/kg, route intraperitoneal; details: in vivo, 120 h; procedure, shortened: as §7
[20] = Antitumor activity against human SUM149 cells xenografted in athymic Balb/c nude mouse at 10 to 30 mg/kg, ip administered every other day for 5 days measured on day 5; type: functional, SUM149PT; details: dose mg/kg 10-30; route intraperitoneal; procedure, shortened: as §7
[21] = Antitumor activity against human SUM149 cells xenografted in athymic Balb/c nude mouse assessed as PTPN6 upregulation at 30 mg/kg, ip administered every other day for 5 days measured on day 5 by Western blotting analysis; type: functional, organism-based; set-up: dose 30 mg/kg; details: SUM149PT
Procedure, shortened: (§8)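 SUM149 subcutaneous xenografts in nude mice (n = 5), dosed ip every other day in Cremophore/PEG400/PBS vehicle. Tumors taken on day 5 were immunoblotted for PTPN6, STAT3 and pSTAT3, with GAPDH as control. PTPN6 quantified by densitometry with a one-tailed t test.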

SUM149PT [22] = experiment: Antitumor activity against human SUM149 cells xenografted in athymic Balb/c nude mouse assessed as reduction in pSTAT3 level at 30 mg/kg, ip administered every other day for 5 days measured on day 5 by Western blotting analysis; type: functional, organism-based; set-up: dose 30 mg/kg; procedure, shortened: as §8

Signal transducer and activator of transcription 3 (Homo sapiens), sequence (P40763 whole entry): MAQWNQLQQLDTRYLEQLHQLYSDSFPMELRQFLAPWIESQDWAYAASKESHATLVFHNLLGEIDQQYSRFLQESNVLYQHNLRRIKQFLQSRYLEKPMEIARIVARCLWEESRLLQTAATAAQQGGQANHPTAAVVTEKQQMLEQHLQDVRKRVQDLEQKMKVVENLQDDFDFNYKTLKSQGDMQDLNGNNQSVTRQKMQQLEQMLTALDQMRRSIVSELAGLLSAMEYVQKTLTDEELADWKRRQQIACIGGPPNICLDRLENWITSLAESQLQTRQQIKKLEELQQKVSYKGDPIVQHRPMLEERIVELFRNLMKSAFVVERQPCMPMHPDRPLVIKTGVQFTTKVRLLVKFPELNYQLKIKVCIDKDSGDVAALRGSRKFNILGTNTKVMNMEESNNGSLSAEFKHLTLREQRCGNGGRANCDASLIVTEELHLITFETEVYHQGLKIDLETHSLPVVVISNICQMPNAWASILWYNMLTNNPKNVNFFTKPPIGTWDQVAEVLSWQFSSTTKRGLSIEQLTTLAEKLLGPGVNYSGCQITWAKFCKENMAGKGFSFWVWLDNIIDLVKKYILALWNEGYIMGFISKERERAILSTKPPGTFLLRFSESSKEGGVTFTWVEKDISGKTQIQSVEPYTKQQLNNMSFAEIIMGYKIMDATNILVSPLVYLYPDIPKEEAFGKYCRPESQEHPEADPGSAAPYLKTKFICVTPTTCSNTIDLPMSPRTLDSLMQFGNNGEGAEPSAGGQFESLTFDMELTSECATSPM
Tyrosine-protein phosphatase non-receptor type 6 (Homo sapiens), sequence (P29350 whole entry): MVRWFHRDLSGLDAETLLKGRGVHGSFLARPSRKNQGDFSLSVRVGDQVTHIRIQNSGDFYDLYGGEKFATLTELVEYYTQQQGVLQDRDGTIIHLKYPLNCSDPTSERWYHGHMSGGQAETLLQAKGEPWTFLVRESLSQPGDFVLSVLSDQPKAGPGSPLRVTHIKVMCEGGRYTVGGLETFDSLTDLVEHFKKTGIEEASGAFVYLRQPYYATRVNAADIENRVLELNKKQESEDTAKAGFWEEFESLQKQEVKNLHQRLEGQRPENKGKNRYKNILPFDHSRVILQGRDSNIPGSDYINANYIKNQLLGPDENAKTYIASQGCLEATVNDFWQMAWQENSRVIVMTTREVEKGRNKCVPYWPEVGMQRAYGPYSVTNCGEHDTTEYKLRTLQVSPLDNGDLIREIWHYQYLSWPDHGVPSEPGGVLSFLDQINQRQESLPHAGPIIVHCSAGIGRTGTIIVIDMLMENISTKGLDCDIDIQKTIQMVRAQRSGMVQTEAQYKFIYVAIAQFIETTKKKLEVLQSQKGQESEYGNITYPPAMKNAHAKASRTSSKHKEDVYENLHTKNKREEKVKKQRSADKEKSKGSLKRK

- inhibition [1]: Active
- inhibition [2]: Active
- inhibition [7]: inactive
- inhibition [8]: inactive
- Drug uptake [11]: Active
- Drug uptake [12]: Not Active
SMILES: Cc1c(OS(=O)(=O)c2cccc3c(N(C)C)cccc23)ccc2c1[nH]c1cc(O)ccc12
- inhibition [3]: Active
- inhibition [4]: Active
- Activity (Hs-578T [5]): Dose-dependent effect
- Activity (SUM149PT [6]): Dose-dependent effect
- Activity (Hs-578T [9]): Active
- Activity (Hs-578T [10]): inactive
- inhibition in vivo at 10 mg/kg (A549 [13]): 68.7%
- inhibition in vivo at 10 mg/kg (A549 [14]): 73.8%
- inhibition in vivo at 10 mg/kg (A549 [15]): 54.9%
- Activity (Mus musculus [16]): Non-toxic
- Activity (Mus musculus [17]): Non-toxic
- Activity (Mus musculus [18]): Non-toxic
- Activity (Mus musculus [19]): Non-toxic
- TGI [20]: 57%
- Activity [21]: Active
- Activity (SUM149PT [22]): Active
